ChEMBL document CHEMBL1126834, “Chemistry, binding affinities, and behavioral properties of a new class of "antineophobic" mitochondrial DBI receptor complex (mDRC) ligands” (J Med Chem, 1993)

Columns and labels:
[1] = biological target: Adrenergic receptor alpha; experiment: Inhibitory activity by measuring its ability to displace [3H]clonidine from alpha-adrenergic receptor in rat brain; format: tissue-based
Opioid receptor = Opioid receptor (Rattus norvegicus, UniProt P33533+P34975+P33535); experiment: Inhibition of [3H]naxolone binding to opiate receptors in rat brain; format: tissue-based
[2] = biological target: GABA-A receptor; anion channel; experiment: Inhibitory activity at GABA A receptor, measured by the ability to displace [3H]flumazenil from GABA A receptor in rat brain; format: tissue-based
Adrenergic receptor beta = Adrenergic receptor beta (Rattus norvegicus, UniProt P18090+P10608+P26255); experiment: Inhibitory activity by measuring its ability to displace [125I]pindolol from beta-adrenergic receptor in rat brain; format: tissue-based
[3] = Tested for inhibitory activity by measuring its ability to displace [3H]AMPA from glutamate (non-NMDA) receptor in rat brain; format: tissue-based
[4] = biological target: T1, Gastrin/cholecystokinin type B receptor (Rattus norvegicus, UniProt P30553); experiment: Inhibitory activity by measuring its ability to displace [3H]L-365260 from cholecystokinin receptor in rat brain; format: tissue-based
T1 sequence (P30553 whole entry): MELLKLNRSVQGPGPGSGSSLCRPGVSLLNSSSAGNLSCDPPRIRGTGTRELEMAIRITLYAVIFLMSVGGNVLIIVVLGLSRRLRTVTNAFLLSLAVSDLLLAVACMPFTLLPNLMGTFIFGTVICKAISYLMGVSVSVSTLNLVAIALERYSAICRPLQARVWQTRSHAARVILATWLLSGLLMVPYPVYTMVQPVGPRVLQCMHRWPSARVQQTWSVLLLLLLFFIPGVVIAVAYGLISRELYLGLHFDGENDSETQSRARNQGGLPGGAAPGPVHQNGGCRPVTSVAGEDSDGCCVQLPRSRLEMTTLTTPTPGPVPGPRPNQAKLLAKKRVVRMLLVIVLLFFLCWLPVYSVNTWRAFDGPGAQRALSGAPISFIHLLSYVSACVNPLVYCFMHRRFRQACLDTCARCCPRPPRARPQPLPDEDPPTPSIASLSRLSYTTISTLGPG

Glutamate NMDA receptor = experiment: Inhibitory activity by measuring its ability to displace [3H]-MK-801 from glutamate(NMDA) receptor in rat brain; format: tissue-based
[5] = biological target: GABA-A receptor; anion channel; experiment: Inhibitory activity at GABA A receptor, measured by the ability to displace [3H]zolpidem from GABA A receptor in rat brain; format: tissue-based
[6] = Inhibitory activity at GABA B receptor, measured by the ability to displace [3H]baclofen from GABA B receptor in rat brain; format: tissue-based
[7] = Inhibitory activity by measuring its ability to displace [3H]glycine from glycine receptor in rat brain; format: tissue-based
[8] = biological target: GABA-A receptor; anion channel; experiment: Inhibitory activity at GABA A receptor, measured by the ability to displace [3H]GABA from GABA A receptor in rat brain; format: tissue-based
[9] = biological target: Serotonin 2 (5-HT2) receptor (Rattus norvegicus); experiment: Inhibitory activity by measuring its ability to displace [3H]ketanserin from serotonin receptor in rat brain
[10] = Inhibitory activity by measuring its ability to displace [3H]spiperone from dopamine or serotonin 5-HT-1 receptors in rat brain; format: tissue-based
Translocator protein = Translocator protein (Rattus norvegicus, UniProt P16257); experiment: Binding affinity against mitochondrial DBI complex (peripheral benzodiazepine receptor) using primary cultures of glial cells
Procedure, shortened: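 Glia from cerebella of 8-day-old Sprague–Dawley rat pups, trypsin-dissociated and grown 14 days (~95% astroglia). Cells lysed in 50 mM Hepes pH 7.4, 4 μg protein per tube. Incubated with [3H]4'-chlorodiazepam and competitor for 90 min at 4 °C, then filtered. Nonspecific binding defined with 10 μM 4'-chlorodiazepam. Triplicate competition curves; IC50 by nonlinear regression, converted to Ki (Bylund–Yamamura).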

Cannabinoid receptor 1 = Cannabinoid receptor 1 (Rattus norvegicus, UniProt P20272); experiment: Inhibitory activity, measured by displacement [3H]CP-55940 from cannabinoid receptor (CB1) in rat brain; format: tissue-based
[11] = biological target: Adrenergic receptor alpha; experiment: Inhibitory activity by measuring its ability to displace [3H]WB-4101 from alpha-adrenergic receptor in rat brain; format: tissue-based
[12] = biological target: Sigma receptor (Rattus norvegicus); experiment: Tested for inhibitory activity by measuring its ability to displace [3H]3-PPP from sigma receptor in rat brain
[13] = biological target: GABA-A receptor; anion channel; experiment: Inhibitory activity at GABA A receptor, measured by the ability to displace [35S]TBPS from GABA A receptor in rat brain; format: tissue-based

Cannabinoid receptor 1, sequence (P20272 whole entry): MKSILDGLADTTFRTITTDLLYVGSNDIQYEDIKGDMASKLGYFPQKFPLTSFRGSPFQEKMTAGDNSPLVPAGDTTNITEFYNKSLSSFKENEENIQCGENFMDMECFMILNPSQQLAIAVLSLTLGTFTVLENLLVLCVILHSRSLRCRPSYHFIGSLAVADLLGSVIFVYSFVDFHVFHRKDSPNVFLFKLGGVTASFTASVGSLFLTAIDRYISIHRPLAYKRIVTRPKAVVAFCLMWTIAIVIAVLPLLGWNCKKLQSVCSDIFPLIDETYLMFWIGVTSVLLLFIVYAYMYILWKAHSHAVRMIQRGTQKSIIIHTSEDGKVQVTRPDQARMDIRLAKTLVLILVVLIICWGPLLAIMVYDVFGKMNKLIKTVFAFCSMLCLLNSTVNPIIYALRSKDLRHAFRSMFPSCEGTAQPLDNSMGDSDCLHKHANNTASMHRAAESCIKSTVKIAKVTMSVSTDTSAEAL
Translocator protein, sequence (P16257 whole entry, looked up): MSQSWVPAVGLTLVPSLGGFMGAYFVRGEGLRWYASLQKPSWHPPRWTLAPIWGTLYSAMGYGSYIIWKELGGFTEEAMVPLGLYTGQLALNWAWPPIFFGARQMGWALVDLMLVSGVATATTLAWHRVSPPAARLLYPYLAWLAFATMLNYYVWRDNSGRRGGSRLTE

IC50 [1] [µM] | IC50 (Opioid receptor) [µM] | IC50 [2] [µM] | IC50 (Adrenergic receptor beta) [µM] | IC50 [3] [µM] | IC50 [4] [µM] | IC50 (Glutamate NMDA receptor) [µM] | IC50 [5] [µM] | IC50 [6] [µM] | IC50 [7] [µM] | IC50 [8] [µM] | IC50 [9] [µM] | IC50 [10] [µM] | Ki (Translocator protein) [µM] | IC50 (Cannabinoid receptor 1) [µM] | IC50 [11] [µM] | IC50 [12] [µM] | IC50 [13] [µM] | Structure (SMILES)
> 1 | > 1 | > 1 | > 1 | > 1 | > 1 | > 1 | > 1 | > 1 | > 1 | > 1 | > 1 | > 1 | 0.015 | > 1 | > 1 | > 1 | > 1 | CCCCCN(CCCCC)C(=O)Cc1c(-c2ccc(F)cc2)[nH]c2ccccc12
> 1 | > 1 | > 1 | > 1 | > 1 | > 1 | > 1 | > 1 | > 1 | > 1 | > 1 | > 1 | > 1 | 0.34 | > 1 | > 1 | > 1 | > 1 | CCCN(CCC)C(=O)Cc1c(-c2ccc(Cl)cc2)n(C)c2ccccc12
> 1 | > 1 | > 1 | > 1 | > 1 | > 1 | > 1 | > 1 | > 1 | > 1 | > 1 | > 1 | > 1 | 0.071 | > 1 | > 1 | > 1 | > 1 | CCCN(CCC)C(=O)CCc1c(-c2ccc(Cl)cc2)[nH]c2ccc(Cl)cc12
> 1 | > 1 | > 1 | > 1 | > 1 | > 1 | > 1 | > 1 | > 1 | > 1 | > 1 | > 1 | > 1 | – | > 1 | > 1 | > 1 | > 1 | O=C1Cc2c(-c3ccccc3)[nH]c3cccc(c23)N1
> 1 | > 1 | > 1 | > 1 | > 1 | > 1 | > 1 | > 1 | > 1 | > 1 | > 1 | > 1 | > 1 | – | > 1 | > 1 | > 1 | > 1 | c1ccc(-c2[nH]c3ccccc3c2CC2=NCCN2)cc1
> 1 | > 1 | > 1 | > 1 | > 1 | > 1 | > 1 | > 1 | > 1 | > 1 | > 1 | > 1 | > 1 | 0.0039 | > 1 | > 1 | > 1 | > 1 | CCCN(CCC)C(=O)Cc1c(-c2ccc(Cl)cc2)[nH]c2ccc(Cl)cc12
> 1 | > 1 | > 1 | > 1 | > 1 | > 1 | > 1 | > 1 | > 1 | > 1 | > 1 | > 1 | > 1 | 0.202 | > 1 | > 1 | > 1 | > 1 | CCCN(CCC)C(=O)Cc1c(-c2ccccc2)[nH]c2cc(F)ccc12
> 1 | – | > 1 | > 1 | > 1 | > 1 | > 1 | > 1 | > 1 | > 1 | > 1 | – | > 1 | 0.17 | > 1 | > 1 | – | > 1 | CN(C)C(=O)Cc1c(-c2ccccc2)[nH]c2ccccc12
> 1 | – | > 1 | > 1 | > 1 | > 1 | > 1 | > 1 | > 1 | > 1 | > 1 | – | > 1 | 0.15 | > 1 | > 1 | – | > 1 | Cc1ccc(-c2[nH]c3ccc(C)cc3c2CC(=O)N(C)C)cc1
> 1 | – | > 1 | > 1 | > 1 | > 1 | > 1 | > 1 | > 1 | > 1 | > 1 | – | > 1 | 0.066 | > 1 | > 1 | – | > 1 | CCCN(CCC)C(=O)Cc1c(-c2ccc(Cl)cc2)[nH]c2ccccc12
> 1 | – | > 1 | > 1 | > 1 | > 1 | > 1 | > 1 | > 1 | > 1 | > 1 | – | > 1 | 0.476 | > 1 | > 1 | – | > 1 | O=C(Cc1c(-c2ccc(F)cc2)[nH]c2ccccc12)Nc1ccccc1Br
> 1 | – | > 1 | > 1 | > 1 | > 1 | > 1 | > 1 | > 1 | > 1 | > 1 | – | > 1 | 0.338 | > 1 | > 1 | – | > 1 | O=C(Cc1c(-c2ccccc2)[nH]c2ccccc12)N1CCCC1
> 1 | – | > 1 | > 1 | > 1 | > 1 | > 1 | > 1 | > 1 | > 1 | > 1 | – | > 1 | > 1 | > 1 | > 1 | – | > 1 | CCCCCCN(CCCCCC)C(=S)Cc1c(-c2ccc(F)cc2)[nH]c2ccccc12
> 1 | – | > 1 | > 1 | > 1 | > 1 | > 1 | > 1 | > 1 | > 1 | > 1 | – | > 1 | 0.078 | > 1 | > 1 | – | > 1 | CCCN(CCC)C(=O)Cc1c(-c2cccs2)[nH]c2ccc(Cl)cc12
> 1 | – | > 1 | > 1 | > 1 | > 1 | > 1 | > 1 | > 1 | > 1 | > 1 | – | > 1 | 0.304 | > 1 | > 1 | – | > 1 | CCCN(CCC)C(=O)Cc1c(-c2cccs2)[nH]c2ccccc12
